Measured values gathered from unrelated publications.
FLT3: Receptor-type tyrosine-protein kinase FLT3 (FLT3, Homo sapiens, UniProt P36888)
PTGS1: Prostaglandin G/H synthase 1 (PTGS1, Homo sapiens, UniProt P23219)
Aldo-keto reductase family 1 member B1: Aldo-keto reductase family 1 member B1 (Bos taurus, UniProt P16116)
TYRO3: Tyrosine-protein kinase receptor TYRO3 (TYRO3, Homo sapiens, UniProt Q06418)
CAMK2A: Calcium/calmodulin-dependent protein kinase type II subunit alpha (CAMK2A, Homo sapiens, UniProt Q9UQM7)
DHFR: Dihydrofolate reductase (DHFR, Homo sapiens, UniProt P00374)
CSNK1D: Casein kinase I isoform delta (CSNK1D, Homo sapiens, UniProt P48730)
FAAH: Fatty-acid amide hydrolase 1 (FAAH, Homo sapiens, UniProt O00519)
HTR2C: 5-hydroxytryptamine receptor 2C (HTR2C, Homo sapiens, UniProt P28335)

C[C@H]1OC(=O)/C=C/C(=O)[C@@H](OC(=O)CCC(=O)O)CCCCCCCC[C@H]1O
IC50 (Stromelysin-1 (MMP3, Homo sapiens, UniProt P08254); enzyme activity; inhibitor): 10 µM

CCNc1ccnc(Nc2cccc(-c3cccnc3)c2)n1
IC50 (FLT3; enzyme activity; inhibitor): 0.0475 µM

CC(C)(C(=O)O)C1=C/C(=C\c2ccc(-c3ccccc3)cc2)c2ccc(F)cc21
IC50 (PTGS1; enzyme activity in cells; inhibitor): 1.3 µM

CC(=N/N=c1\scc(-c2ccc(Cl)cc2)n1Cc1ccccc1)C12CC3CC(CC(C3)C1)C2
IC50 (Aldo-keto reductase family 1 member B1; enzyme activity; inhibitor; absorbance): 2.18 µM

CN(C)c1ccc(Nc2nc(-c3ccncc3)nc3c2CC(N)CC3)cc1 (centres unmarked)
IC50 (PTGS1; enzyme activity; inhibitor): ~4.5 µM

Cc1ccc(NC(=O)c2ccc(C)c(C(F)(F)F)c2)cc1C#Cc1nn(C2CCC(O)CC2)c2ncnc(N)c12 (centres unmarked)
IC50 (TYRO3; enzyme activity; inhibitor; radiometric): 0.351 µM

c1ccc(-c2ccccc2Nc2nccc(NC3CCCCC3)n2)cc1
IC50 (FLT3; enzyme activity; inhibitor): > 13 µM

O=C(Nc1ccc(Br)cc1)N1CCC(n2c(=O)[nH]c3c(Br)cccc32)CC1
IC50 (Formamidopyrimidine-DNA glycosylase (Escherichia coli, UniProt P05523); enzyme activity; inhibitor): > 100 µM

CC(C)(C)n1nc(-c2ccc3nc(OC4CC4)ccc3c2)c(C(N)=O)c1N
IC50 (CAMK2A; cell-free assay; inhibitor): > 10 µM

CC(C)Nc1ccnc(Nc2cccc(-c3ccncc3)c2)n1
IC50 (FLT3; enzyme activity; inhibitor): 0.284 µM

CCN(CC)CCCC[C@H](NC(=O)[C@H](CC(C)C)NC(=O)[C@H](C)NC(=O)[C@H](Cc1ccccc1)NC(=O)c1ccc(C(C)(C)C)cc1)C(=O)N[C@@H](CO)C(=O)OC
IC50 (Chromodomain Y-like protein 2 (CDYL2, Homo sapiens, UniProt Q8N8U2); ligand displacement; TR-FRET): 0.085 µM

c1cc(Nc2nccc(NC3CCCCC3)n2)cc(-n2ccnc2)c1
IC50 (FLT3; enzyme activity; inhibitor): 0.016 µM

Clc1ccc(Cn2c(-c3ccc(Cl)cc3)nc3ccccc32)cc1
IC50 (DHFR; enzyme activity; inhibitor): 10.6 µM

O=C1NCCc2sc(-c3ccncc3)cc21
IC50 (CSNK1D; enzyme activity; inhibitor): 1.4 µM

FC(F)(F)C1(Nc2ccnc(Nc3cccc(-c4cccnc4)c3)n2)CC1
IC50 (FLT3; enzyme activity; inhibitor): < 0.006 µM

O=C(Oc1nsnc1N1CCCCC1)N1CCCC1
IC50 (FAAH; enzyme activity; inhibitor; cell membranes): 0.813 µM

C/C(=N/N=c1/scc(-c2ccc(Cl)cc2)n1-c1ccc(F)cc1)c1ccc2c(c1)OCCO2
IC50 (Aldo-keto reductase family 1 member B1; enzyme activity; inhibitor; absorbance): 9.63 µM

c1ccc(-c2cccc(Nc3nccc(NC4CCCCC4)n3)c2)cc1
IC50 (FLT3; enzyme activity; inhibitor): > 12 µM

O=[N+]([O-])c1ccc(-c2nc3ccccc3n2Cc2ccccc2)cc1
IC50 (DHFR; enzyme activity; inhibitor): 12.3 µM

CCCC[C@@H](C(=O)N[C@@H](CC(=O)O)C(=O)N(C)[C@@H](Cc1ccccc1)C(N)=O)N(C)C(=O)[C@H](Cc1c[nH]c2ccccc12)NC(=O)CNC(=O)[C@H](Cc1ccc(O)cc1)NC(=O)[C@H](C)NC(=O)[C@@H](CCC(=O)O)NC(=O)CN1CCN(CC(=O)O)CCN(CC(=O)O)CCN(CC(=O)O)CC1
IC50 (Gastrin/cholecystokinin type B receptor (CCKBR, Homo sapiens, UniProt P32239); ligand displacement; radioligand): 0.00498 µM

O=C(Nc1ccccc1C=NNS(=O)(=O)c1ccc2ccccc2c1)c1ccc([N+](=O)[O-])cc1
IC50 (UDP-N-acetylmuramate--L-alanine ligase (murC, Escherichia coli K-12, UniProt P17952); enzyme activity; inhibitor; absorbance): 27 µM

C/C(=N/N=c1/scc(-c2ccc(Cl)cc2)n1-c1ccccc1)c1ccc2c(c1)OCCO2
IC50 (Aldo-keto reductase family 1 member B1; enzyme activity; inhibitor; absorbance): 14.5 µM

Cc1cnc(-c2ccc(-c3ccc(NC(=O)Nc4c(F)cc(F)cc4F)cc3F)c3c2C(=O)NC3)[nH]1
IC50 (Aurora kinase A (AURKA, Homo sapiens, UniProt O14965); enzyme activity; inhibitor): 0.00038 µM

CC(=N/N=c1\scc(-c2ccc(Br)cc2)n1-c1ccccc1C)C12CC3CC(CC(C3)C1)C2
IC50 (Aldo-keto reductase family 1 member B1; enzyme activity; inhibitor; absorbance): 10.2 µM

C[C@@H]1Cc2ccccc2N1C(=O)NCCCCN(C)[C@@H]1Cc2cccc3[nH]c(=O)n(c23)C1
IC50 (HTR2C; ligand displacement; radioligand): > 10 µM

COc1ccc2c(Oc3ccc4c(C(=O)Nc5ccccc5N)cccc4c3)ccnc2c1
IC50 (Aurora kinase C (AURKC, Homo sapiens, UniProt Q9UQB9); enzyme activity; inhibitor): > 0.5 µM

CC1=C(/C=C/C(C)=C/C=C/C(C)=C/C=O)C(C)(C)CCC1
IC50 (Prothrombin (F2, Bos taurus, UniProt P00735); enzyme activity; inhibitor; fluorescence): 74 µg/mL

O=C(Oc1nsnc1N1CCc2ccccc2C1)N1CCCCC1
IC50 (FAAH; enzyme activity; inhibitor; cell membranes): 0.017 µM

CNc1ccnc(Nc2cccc(-c3cccnc3)c2)n1
IC50 (FLT3; enzyme activity; inhibitor): 0.204 µM

CN(C)CC#Cc1ccc2[nH]c3c(c2c1)-c1nc(N)ncc1CCC3
IC50 (Serine/threonine-protein kinase ULK3 (ULK3, Homo sapiens, UniProt Q6PHR2); enzyme activity; inhibitor; radiometric): > 10 µM

O=C(O)c1ccnc2c(O)cccc12
IC50 (Gamma-butyrobetaine dioxygenase (BBOX1, Homo sapiens, UniProt O75936); enzyme activity; inhibitor): 111 µM

Nc1nc(Nc2ccc3c(c2)CC[C@@H](N2CCCC2)CC3)nn1-c1cc2c(nn1)-c1ccccc1CCC2
IC50 (TYRO3; enzyme activity; inhibitor): 0.927 µM

O=[N+]([O-])c1ccc(-c2cs/c(=N/N=C\c3c[nH]c4ccccc34)n2Cc2ccccc2)cc1
IC50 (Aldo-keto reductase family 1 member B1; enzyme activity; inhibitor; absorbance): 1.52 µM

CN1CCN(c2ccc(Nc3ncc4cc(C#N)c(=O)n(C5CCCC5)c4n3)cc2)CC1
IC50 (CSNK1D; enzyme activity; inhibitor): 1.77 µM

Cc1ccc(C(=O)Nc2ccc(Oc3cc4cnn(C)c4cc3-c3cn[nH]c3)c(F)c2)c(=O)n1-c1ccc(F)cc1
IC50 (TYRO3; cell growth or viability; ATP luminescence): 0.028 µM

C/C(=N/N=c1/scc(-c2ccc(Br)cc2)n1Cc1ccccc1)c1ccc2c(c1)OCCO2
IC50 (Aldo-keto reductase family 1 member B1; enzyme activity; inhibitor; absorbance): 1.39 µM

COc1cccc(-c2cccc(Nc3nccc(NC4CCCCC4)n3)c2)c1
IC50 (FLT3; enzyme activity; inhibitor): 24.5 µM

NNC(COCc1ccccc1)c1nnnn1CCc1ccc(O)cc1 (centres unmarked)
IC50 (Endothiapepsin (EAPA, Cryphonectria parasitica, UniProt P11838); enzyme activity; inhibitor; fluorescence): 89.3 µM

COc1cc(OC)c(C(=O)CCCCN2CCC3(CC2)NC(=O)NC3=O)cc1NS(=O)(=O)c1ccc(C(F)(F)F)cc1
IC50 (HTR2C; ligand displacement; radioligand): 0.003 µM

O=C(Oc1nsnc1N1CCC(c2ccccc2)CC1)N1CCCCC1
IC50 (FAAH; enzyme activity; inhibitor; cell membranes): 1.48 µM

CC(C)(C)n1nc(-c2cnc3cc(OC4CC4)ccc3c2)c(C(N)=O)c1N
IC50 (CAMK2A; cell-free assay; inhibitor): > 10 µM

Cc1ccc2nc(-c3ccc([N+](=O)[O-])cc3)n(Cc3ccccc3)c2c1
IC50 (DHFR; enzyme activity; inhibitor): 6.78 µM

C/C(=N/N=c1/scc(-c2ccc(Br)cc2)n1-c1c(C)cccc1C)c1ccc2c(c1)OCCO2
IC50 (Aldo-keto reductase family 1 member B1; enzyme activity; inhibitor; absorbance): 3.14 µM

CC/C=C\C/C=C\C/C=C\C/C=C\C/C=C\CCCC(=O)O
IC50 (DNA topoisomerase 2-alpha (TOP2A, Homo sapiens, UniProt P11388); enzyme activity; inhibitor): 10 µM
